Assay results from publication PMC7263447 (Journal of medicinal chemistry, 2020).
Ends that are not written are not given here. * marks the point of attachment. Dnp = O=[N+]([O-])c1ccc(*)c([N+](=O)[O-])c1

Assays:
MDA-MB-231 cells [1] = experiment: Antibody-dependent cellular cytotoxicity with haNK cells; format: cell-based, human; settings: 500 nM conjugate, anti-DNP antibody, haNK effector:target 5:1, 4 h, LDH release
Outline: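 Targets were 150000 MDA-MB-231 cells, pulsed 5 min at 37 °C at pH 7.4 or 6.0. They were then held with 25 μg/mL rabbit anti-DNP-KLH for 30 min at 4 °C. Effectors were IL-2-maintained F176V CD16+ NK-92 (haNK) cells at 5:1 in MEMα, 4 h, 37 °C. Supernatant LDH was read at 490/680 nm. Lysis % = (LDH − normal)/normal × 100, normal being antibody plus effectors without conjugate. Mean ± SEM, n = 3–12.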

MDA-MB-231 cells [2] = experiment: Toxicity of conjugate alone; format: cell-based, human; settings: ≤10 μM conjugate only, LDH release (Figure S8)
MDA-MB-231 cells [3] = experiment: Complement-dependent cytotoxicity; format: cell-based, human; settings: 1 μM conjugate, 12.5% PHS, 4 h, LDH release
Outline: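 Cells (240000 MDA-MB-231) were treated in suspension with 1 μM conjugate for 5 min at 37 °C, at pH 7.4 or 6.0. After washing they were opsonised with 25 μg/mL rabbit anti-DNP-KLH (30 min, 4 °C). Pooled human complement serum was added to 12.5% in DMEM for 4 h at 37 °C. Supernatant LDH was assayed in triplicate (30 min RT, 490/680 nm). Cytotoxicity is relative to antibody-only cells without peptide. Mean ± SEM, n = 3–12.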

MDA-MB-231 cells [4] = experiment: Antibody-dependent cellular cytotoxicity with PBMCs; format: cell-based, human
Outline: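 MDA-MB-231 cells (150000) were exposed to the pH-adjusted conjugate for 5 min at 37 °C, at pH 7.4 or 6.0. After washing, they were incubated with unconjugated rabbit anti-DNP-KLH (25 μg/mL, 30 min, 4 °C). Single-donor human PBMCs were added at 50:1 in RPMI 1640 for 4 h at 37 °C. Supernatant LDH was read at 490/680 nm. Cytotoxicity % = (LDH − normal)/normal × 100. Control normal release was effector-only or target-only at pH 7.4.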

MDA-MB-231 cells [5] = experiment: Antibody recruitment from pooled human serum; format: cell-based; settings: 1 μM conjugate, pH 7.4 or 6.0, 12.5% PHS, FITC-labeled anti-human IgG, n = 3
MDA-MB-231 cells [6] = experiment: Antibody recruitment assay, anti-DNP-A488, flow cytometry; format: cell-based, human; settings: 1 μM conjugate, pH 7.4 or 6.0, 25 μg/mL anti-DNP-A488, flow cytometry, n = 3
Outline: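 Conjugate held at 20 μM in 5 mM sodium phosphate pH 9.0 for 1 h at RT, then diluted and pH-adjusted with citrate/PBS. Cells were washed, stained with anti-DNP-A488 rabbit polyclonal for 30 min at 4 °C, fixed in 4% PFA and read by flow cytometry. Values are fold over pH 7.4 antibody-only cells.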

Dnp-KEQNPIYWARYADWLFTTPLLLLELALLVDADEGTG [Conjugate 2]
cell lysis (ADCC, haNK cells), maximum efficacy (MDA-MB-231 cells [1]): ~ 40% | cell lysis by conjugate only (MDA-MB-231 cells [2]): cell lysis was not observed | cell lysis (CDC) (MDA-MB-231 cells [3]; pH 6.0, anti-DNP antibody): 10% | toxicity (CDC) (MDA-MB-231 cells [3]; pH 7.4, anti-DNP antibody): no toxicity at all | pH selectivity of PBMC-mediated cell lysis (MDA-MB-231 cells [4]; 1 μM conjugate, anti-DNP antibody, pH 6.0 vs 7.4): ~ 2 fold | cell lysis with mock anti-FITC antibodies or without antibodies (PBMCs) (MDA-MB-231 cells [4]; control, mock anti-FITC antibodies or no antibodies prior to PBMCs (Figure S7A)): cell lysis was not observed | antibody recruitment from serum (relative fluorescence) (MDA-MB-231 cells [5]): significant increase in relative fluorescence at pH 6.0 compared to that at pH 7.4 | anti-DNP antibody recruitment (cellular fluorescence) (MDA-MB-231 cells [6]): highest level of cellular fluorescence
